Values after ≈ are worked out from the molar mass of the structure shown. Active and inactive are the calls of the source. The calls are words filed in the database; no cut-off is given here.
Legend:
[1] = target: Serine/threonine-protein kinase mTOR (Homo sapiens) (UniProt P42345); experiment: Inhibition of mTOR signaling pathway in human Huh7.5 cells infected with FLAG-tagged HCV genotype 2a JFH-1 assessed as reduction in ratio of viral NS3 to cellular GAPDH protein level up to 50 uM after 72 hrs by Western blot analysis; assay type: cell-based
Summary of the method: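 Huh7.5 cells were infected with genotype 2a JFH1-FLAG and co-treated at up to 50 μM for 72 h. NS3 and GAPDH were read by Western blot, and the NS3:GAPDH ratio was expressed relative to DMSO-treated cells.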

[2] = target: Serine/threonine-protein kinase mTOR (Homo sapiens) (UniProt P42345); experiment: Inhibition of mTOR signaling pathway in human GS5 cells infected with HCV genotype 1b assessed as reduction in ratio of viral NS3 to cellular GAPDH protein level at 10 uM after 72 hrs by Western blot analysis; assay type: cell-based
Summary of the method: (§1)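 SGR2a (genotype 2a) or GS5 (genotype 1b) replicon cells were treated for 72 h, either at a single 10 μM dose or at increasing concentrations. Extracted proteins were blotted for NS3 and GAPDH, and blots plus repeats were quantified densitometrically as NS3:GAPDH ratio versus DMSO control (100%).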

[3] = target: Serine/threonine-protein kinase mTOR (Homo sapiens) (UniProt P42345); experiment: Inhibition of mTOR signaling pathway (unknown origin) in sub-genomic replicon 2A cells assessed as reduction in ratio of viral NS3 to cellular GAPDH protein level at 10 uM after 72 hrs by Western blot analysis; summary of the method: as §1
[4] = target: Serine/threonine-protein kinase mTOR (Homo sapiens) (UniProt P42345); experiment: Inhibition of mTOR signaling pathway (unknown origin) in sub-genomic replicon 2A cells assessed as reduction in ratio of viral NS3 to cellular GAPDH protein level at 5 uM after 72 hrs by Western blot analysis relative to control; summary of the method: as §1
[5] = target: Serine/threonine-protein kinase mTOR (Homo sapiens) (UniProt P42345); experiment: Inhibition of mTOR signaling pathway (unknown origin) in sub-genomic replicon 2A cells assessed as reduction in ratio of viral NS3 to cellular GAPDH protein level at 0.5 to 1 uM after 72 hrs by Western blot analysis relative to control; summary of the method: as §1
[6] = tested on: Ishikawa; experiment: Inhibition of estradiol-induced proliferation in human Ishikawa cells after 72 hrs by Cell-titer-Glo assay; assay type: functional, cell-based
[7] = tested on: MCF7; experiment: Inhibition of estradiol-induced proliferation in human MCF7 cells after 72 hrs by Cell-titer-Glo assay; assay type: functional, cell-based; conditions: MCF7, 72 h
[8] = tested on: MDA-MB-231; experiment: Inhibition of estradiol-induced proliferation in human MDA-MB-231 cells after 72 hrs by Cell-titer-Glo assay; assay type: functional, cell-based; conditions: MDA-MB-231, 72 h
[9] = target: Serine/threonine-protein kinase mTOR (Homo sapiens) (UniProt P42345); experiment: Inhibition of mTOR signaling pathway (unknown origin) in human GS5 cells infected with HCV genotype 1b assessed as reduction in ratio of viral NS3 to cellular GAPDH protein level at 5 uM after 72 hrs by Western blot analysis relative to control; assay type: cell-based; summary of the method: as §1
[10] = target: Serine/threonine-protein kinase mTOR (Homo sapiens) (UniProt P42345); experiment: Inhibition of mTOR signaling pathway (unknown origin) in human GS5 cells infected with HCV genotype 1b assessed as reduction in ratio of viral NS3 to cellular GAPDH protein level at 0.5 to 1 uM after 72 hrs by Western blot analysis relative to control; assay type: cell-based; summary of the method: as §1
[11] = tested on: Hepatitis C virus; experiment: Antiviral activity against HCV genotype 2a infected in human Huh7.5 cells electroporated with viral RNA assessed as […] reduction in ratio of viral NS3 to cellular GAPDH protein level up to 50 uM after 72 hrs by Western blot analysis; conditions: Hepacivirus hominis
[12] = tested on: Hepatitis C virus; experiment: Antiviral activity against HCV genotype 2a infected in human Huh7.5 cells assessed as reduction in viral RNA level at 0.1 to 10 uM after 72 hrs by qPCR analysis; assay type: functional, organism-based; conditions: Hepacivirus hominis
[13] = target: Serine/threonine-protein kinase mTOR (Homo sapiens) (UniProt P42345); experiment: Inhibition of mTOR signaling pathway (unknown origin) in sub-genomic replicon 2A cells assessed as reduction in ratio of phosphorylated rps6 protein level to rps6 protein level after 72 hrs by Western blot analysis
Summary of the method: (§2)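 SGR2a replicon cells were incubated with increasing compound concentrations for 72 h. Western blots were run for total rps6, phospho-rps6, phospho-S6K1 and GAPDH, and blots plus repeats were quantified as p-rps6 relative to GAPDH or to total rps6.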

[14] = tested on: Hepatitis C virus; experiment: Antiviral activity against HCV genotype 1b infected in human GS5 cells assessed as reduction in viral RNA level at 0.1 to 10 uM after 72 hrs by qPCR analysis; assay type: functional, organism-based; conditions: Hepacivirus hominis
Summary of the method: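 GS5 genotype 1b replicon cells were treated for 72 h across 0.1–10 μM. Total RNA was extracted, and HCV RNA and GAPDH mRNA were quantified by qPCR with HCV-specific primers.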

[15] = target: Serine/threonine-protein kinase mTOR (Homo sapiens) (UniProt P42345); experiment: Inhibition of mTOR signaling pathway (unknown origin) in sub-genomic replicon 2A cells assessed as reduction in ratio of phosphorylated rps6 protein level to rps6 protein level at 0.5 to 10 uM after 72 hrs by Western blot analysis relative to control; summary of the method: as §2
[16] = target: Serine/threonine-protein kinase mTOR (Homo sapiens) (UniProt P42345); experiment: Inhibition of mTOR signaling pathway (unknown origin) in sub-genomic replicon 2A cells assessed as reduction in ratio of phosphorylated S6K1 protein level at 0.1 uM after 72 hrs by Western blot analysis; summary of the method: as §2
[17] = target: Serine/threonine-protein kinase mTOR (Homo sapiens) (UniProt P42345); experiment: Inhibition of mTOR signaling pathway in human Huh7.5 cells assessed as reduction in rps6 protein levels at 0.5 to 10 uM after 72 hrs by Western blot analysis; assay type: cell-based
Summary of the method: (§3)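 Naïve, HCV-free Huh7.5 cells were incubated with increasing compound concentrations. Western blot analysis covered phospho-rps6, total rps6, S6K1 and actin.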

[18] = target: Serine/threonine-protein kinase mTOR (Homo sapiens) (UniProt P42345); experiment: Inhibition of mTOR signaling pathway in human Huh7.5 cells assessed as reduction in S6K1 levels at 0.5 to 10 uM after 72 hrs by Western blot analysis; assay type: cell-based; summary of the method: as §3

| SMILES | inhibition [1] | inhibition [2] | inhibition [3] | IC50 [7] [µg/mL] | also measured |
| --- | --- | --- | --- | --- | --- |
| COc1cc(-c2cc(=O)c3cc(C)cc([N+](=O)[O-])c3o2)cc(OC)c1OC | inactive |  |  |  |  |
| COc1ccc(-c2cc(=O)c3cc(C)cc([N+](=O)[O-])c3o2)cc1OC | inactive |  |  |  |  |
| COc1cc(O)c(C(=O)C#Cc2cc(OC)c(OC)c(OC)c2)c(OC)c1 | Active | Active | Active |  | Activity [12]: Active; inhibition [4]: 50%; inhibition [5]: inactive; inhibition [13]: Active; Activity [14]: inactive; inhibition [9]: 50%; inhibition [10]: inactive; Activity [11]: inactive |
| COc1ccc(C#CC(=O)c2cc(Br)cc(Br)c2O)cc1OC | Active | Active | Active |  | Activity [12]: Active; inhibition [4]: 50%; inhibition [5]: inactive; inhibition [15]: 50%; inhibition [16]: Active; inhibition [17]: Active; inhibition [18]: Active; inhibition [9]: 50%; inhibition [10]: inactive; Activity [11]: inactive |
| COc1ccc(-c2cc(=O)c3cc(Br)cc(Br)c3o2)cc1OC | inactive |  |  |  |  |
| Cl.O=C(c1ccc(OCCN2CCCCC2)cc1)c1c(-c2ccc(O)cc2)sc2cc(O)ccc12 [RALOXIFENE HYDROCHLORIDE] |  |  |  | 0.98 | IC50 [6]: 10.5 µg/mL; IC50 [8]: 11.2 µg/mL |
| COc1cc(C#CC(=O)c2cc(Cl)cc(Cl)c2O)cc(OC)c1OC | Active | Active | Active |  |  |
| CC/C(=C(\c1ccc(O)cc1)c1ccc(OCCN(C)C)cc1)c1ccccc1 [AFIMOXIFENE] |  |  |  | 0.95 (≈ 2.45 µM) |  |
| COc1ccc(C#CC(=O)c2cc(C)cc([N+](=O)[O-])c2O)cc1OC | Active | Active | Active | 2.24 (≈ 6.56 µM) | IC50 [6]: 1.43 µg/mL (≈ 4.19 µM); IC50 [8]: 0.99 µg/mL (≈ 2.9 µM); Activity [11]: inactive |
| COc1cc(OC)c(C(=O)C#Cc2cc(OC)c(OC)c(OC)c2)c(O)c1C | Active | Active | Active |  |  |
| CCCCCc1c(OC)cc(OC)c(C(=O)C#Cc2cc(OC)c(OC)c(OC)c2)c1O | inactive | Active | Active |  |  |

Second part, led by results:

| inhibition [1] | inhibition [2] | inhibition [3] | IC50 [7] [µg/mL] | SMILES | also measured |
| --- | --- | --- | --- | --- | --- |
| Active | Active | Active | 3.3 (≈ 9.4 µM) | COc1ccc(C#CC(=O)c2cc(Cl)cc(Cl)c2O)cc1OC | inhibition [4]: Active; inhibition [5]: inactive; IC50 [6]: 5.85 µg/mL (≈ 16.7 µM); IC50 [8]: 1.98 µg/mL (≈ 5.64 µM); inhibition [9]: Active; inhibition [10]: inactive; Activity [11]: inactive |
| inactive |  |  |  | COc1cc(-c2oc3c(Br)cc(Br)cc3c(=O)c2O)cc(OC)c1OC |  |
| inactive |  |  |  | COc1cc(-c2oc3c(Cl)cc(Cl)cc3c(=O)c2O)cc(OC)c1OC |  |
| inactive |  |  | > 35.7 | COc1ccc(-c2oc3c([N+](=O)[O-])cc(C)cc3c(=O)c2O)cc1OC | IC50 [6]: > 35.7 µg/mL; IC50 [8]: > 35.7 µg/mL |
| inactive |  |  |  | COc1cc(-c2oc3c([N+](=O)[O-])cc(C)cc3c(=O)c2O)cc(OC)c1OC |  |
| inactive |  |  |  | COc1ccc(-c2oc3c(Br)cc(Br)cc3c(=O)c2O)cc1OC |  |
| inactive |  |  |  | COc1cc(-c2cc(=O)c3cc(Cl)cc(Cl)c3o2)cc(OC)c1OC |  |
| inactive |  |  | > 36.7 | COc1ccc(-c2oc3c(Cl)cc(Cl)cc3c(=O)c2O)cc1OC | IC50 [6]: > 36.7 µg/mL; IC50 [8]: > 36.7 µg/mL |

Reference: ChEMBL document CHEMBL4177560, “Functional evaluation of synthetic flavonoids and chalcones for potential antiviral and anticancer properties” (Bioorg Med Chem Lett, 2017)
